Active and inactive are the calls of the source.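 Rule for the calls, unless noted: active = GFP response above 150% of the DMSO level; inconclusive = fewer than 70 events counted for a yeast strain; inactive = the rest.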
Tests used:
[1] = RPL19A-GFP modulators, yeast TOR pathway, confirmation, cell-based, S. cerevisiae, flow cytometry, cherry picks, mother/daughter gates (AID 2270;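 active = GFP response below 50% of the DMSO control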); details: S. cerevisiae RPL19A-GFP strain, 3 h, at 10 µM, stronger effect = lower value, 100 = same GFP as DMSO wells
[2] = LAP4-GFP expression modulators in yeast, confirmation, cell-based, cherry picks, flow cytometry, mother/daughter gates (AID 2271;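 active = GFP response above 150% of the DMSO control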;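 note: ratio of sample to DMSO plate mean so 100% equals DMSO level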); details: S. cerevisiae LAP4-GFP strain, 3 h, at 10 µM, stronger effect = higher value, 100 means same as DMSO control
Summary of the method: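 Test system: GFP-fusion yeast strain. Medium: synthetic complete (SC) yeast growth medium. Timing: 3 h treatment at 30 °C with rotation. Measured by: GFP by flow cytometry. Control set: positive rapamycin (400 ng/mL), negative DMSO.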

[3] = modulators of MEP2-GFP levels in yeast, confirmation, S. cerevisiae, flow cytometry GFP, cherry picks (AID 2272;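 active = GFP response above 150% of the DMSO control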;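 note: ratio of well signal to plate DMSO mean so 100% equals DMSO level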); details: S. cerevisiae MEP2-GFP strain, 3 h, at 10 µM, stronger effect = higher value
[4] = AGP1-GFP expression modulators, hit retest, confirmation, cell-based, flow cytometry, S. cerevisiae, cherry picks (AID 2273);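 note: median GFP channel fluorescence over the whole cell population gate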; details: S. cerevisiae AGP1-GFP strain, 3 h, at 10 µM
[5] = modulators of CIT2-GFP expression in yeast, confirmation, S. cerevisiae, GFP fusion, cherry picks, mother/daughter gates (AID 2274); details: S. cerevisiae CIT2-GFP strain, flow cytometry, 3 h, at 10 µM, stronger effect = higher value
[6] = measured here: daughter cell gate
[7] = measured here: mother cell gate
[8] = measured here: daughter cell gate response
[9] = measured here: mother cell gate response

Compound | GFP response vs DMSO [1] | GFP response vs DMSO [1, 6] | GFP response vs DMSO [1, 7] | GFP response relative to DMSO [2] | GFP response relative to DMSO [2, 8] | GFP response relative to DMSO [2, 9] | GFP response vs DMSO [3] | GFP response, % of DMSO [4] | GFP response, % of DMSO [5] | GFP response, % of DMSO [5, 6] | GFP response, % of DMSO [5, 7]
CC1(C(=O)OCc2cc(=O)n3cc(Br)ccc3n2)CC1(Cl)Cl (stereo not drawn) | 92.5% (inactive) | 89.9% | 93.8% | 133% (inactive) | 123% | 139% | 94.4% (inactive) | 103% (inactive) | 88.5% (inactive) | 87.3% | 88.8%
CCc1c2ccccc2nn1-c1ccccc1C(=O)C(C)=O | 95.8% (inactive) | 97.3% | 94% | 102% (inactive) | 101% | 102% | 103% (inactive) | 100% (inactive) | 98.6% (inactive) | 99.3% | 98.2%
O=C(NC(=S)NNC(=O)[C@H]1C[C@@H]1c1ccccc1)c1cccc(F)c1 | 111% (inactive) | 115% | 110% | 150% (active) | 144% | 147% | 135% (inactive) | 109% (inactive) | 137% (inactive) | 141% | 127%
CCCc1nnc(N2C(=O)c3cccc4cccc(c34)C2=O)s1 | 103% (inactive) | 103% | 102% | 115% (inactive) | 104% | 113% | 103% (inactive) | 108% (inactive) | 113% (inactive) | 106% | 115%
COc1cc(C2CC(c3cccnc3)=NN2c2ccc(F)cc2)cc(OC)c1OC (stereo not drawn) | 98.2% (inactive) | 98.4% | 95.2% | 95.3% (inactive) | 94.4% | 95.4% | 101% (inactive) | 102% (inactive) | 98.6% (inactive) | 97.6% | 96%
Cc1ccc(C(C[N+](=O)[O-])n2nc(C)cc2C)cc1 (stereo not drawn) | 97% (inactive) | 101% | 93.6% | 120% (inactive) | 120% | 125% | 103% (inactive) | 102% (inactive) | 90.9% (inactive) | 95.2% | 87.8%
CCc1cccc(C)c1NC(=O)CC1Oc2ccc(C)cc2NC1=O (stereo not drawn) | 99.3% (inactive) | 99.5% | 100% | 90.6% (inactive) | 91.3% | 91.3% | 101% (inactive) | 101% (inactive) | 98.6% (inactive) | 97.6% | 98.2%
NC(=O)c1ccc(Oc2ccc(-c3nnco3)cc2)c([N+](=O)[O-])c1 | 98.4% (inactive) | 100% | 99.1% | 93.8% (inactive) | 95.6% | 94.2% | 100% (inactive) | 98.7% (inactive) | 110% (inactive) | 105% | 112%
